OXTR potentiator = human OXTR potentiators, primary screen, fluorescence, CHO-OTR cells, Fluo-8 calcium. 0.061% of 320,000 active. Fluo-8 calcium fluorescence, potentiator mode; 0% = oxytocin EC15, 100% = EC100. activation, % at 3 µM. Oxytocin receptor (Homo sapiens), P30559;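 active = activation above that plate's cutoff, the mean activation of tested compounds plus 3 SD, cut at about 6.6% in these data, passing the limit was not always enough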;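 also: 100% uses oxytocin at 75 nM as the full agonist control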
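Dosing: Single dose, 3.0 µM nominal final compound concentration | Material: Human OTR in CHO cells | Technique: Kinetic Fluo-8 calcium fluorescence | Benchmarks: EC15 oxytocin alone as 0%, 75 nM oxytocin as 100% | Probe or stimulus: Oxytocin at about EC15, sub-maximal agonist stimulus | Incubation: Compound 6 min at room temperature before oxytocin, 100 s read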
TRPML3 agonist = human TRPML3 channel agonists, primary screen, cell-based, HEK293 TRPML3-YFP, Fluo-8 calcium fluorescence, 3 µM; Mucolipin-3 (Homo sapiens), Q8TDD5; 100% = the carbachol control signal; activation, % at 3 µM; 0.29% of 220,000 active; AID 1448, 2008;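 active = activation above its plate's cutoff, the mean activation of the plate's test wells plus 3 SD, cut at about 12% in these data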;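 also: 0% = DMSO only wells and 100% = carbachol wells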
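Material: HEK293 cells stably carrying human TRPML3-YFP; compound dosing: single dose, 3 µM final nominal compound, 0.3% DMSO final; incubation: 1-h 37 °C dye load, 5-s basal, 120-s post-compound reads; technique: Fluo-8 intracellular calcium fluorescence, excitation 470-495 nm, emission 515-575 nm; read-out basis: percent activation from peak-to-basal fluorescence ratio, scaled between DMSO and carbachol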
OXTR ag = human OXTR agonists, primary screen, fluorescence, CHO-OTR cells, Fluo-8 calcium; Oxytocin receptor (Homo sapiens), P30559; Fluo-8 calcium fluorescence; normalized: DMSO 0%, oxytocin 100%; activation, % at 3 µM; 0.32% of 320,000 active;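 active = activation above the mean of all tested compounds plus 3 SD, cutoff set per screening run, cut at about 20% in these data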;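 also: peak over basal fluorescence ratio from a 100 s FLIPR kinetic read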
V1R ag counter = agonists of human V1a receptor, primary screen, counter-screen for OXTR agonist project, fluorescence, CHO-V1R cells; Vasopressin V1a receptor (Homo sapiens), P37288; Fluo-8 calcium fluorescence, agonist mode; 0% DMSO, 100% 3 nM vasopressin; activation, % at 3 µM; 0.25% of 320,000 active;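 active = activation above the mean activation of all tested compounds plus 3 SD, per screening run, cut at about 20% in these data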;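 also: signal is peak over basal fluorescence ratio across a 100 second FLIPR read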
Target sequence (P37288 whole entry, looked up): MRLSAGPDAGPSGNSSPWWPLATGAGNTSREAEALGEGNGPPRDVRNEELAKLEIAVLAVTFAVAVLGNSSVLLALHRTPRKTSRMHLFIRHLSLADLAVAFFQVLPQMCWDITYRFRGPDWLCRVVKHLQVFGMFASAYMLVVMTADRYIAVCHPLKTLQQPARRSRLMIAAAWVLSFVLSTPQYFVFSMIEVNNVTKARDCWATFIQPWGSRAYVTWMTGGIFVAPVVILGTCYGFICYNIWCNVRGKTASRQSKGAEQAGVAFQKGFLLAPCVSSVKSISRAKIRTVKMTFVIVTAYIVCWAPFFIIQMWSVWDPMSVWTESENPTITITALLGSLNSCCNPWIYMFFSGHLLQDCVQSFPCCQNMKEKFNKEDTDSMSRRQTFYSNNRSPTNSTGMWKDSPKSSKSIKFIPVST
zfTRPN1 agonist = zebrafish TRPN1 channel agonists, primary screen, cell-based, HEK293, calcium fluorescence; transient receptor potential cation channel N1 (TRPN1/NompC), Danio rerio; HEK293 zebrafish TRPN1-YFP, Fluo-8 calcium fluorescence; 100% = response to 87 µM carbachol; activation, % at 3 µM; 0.18% of 220,000 active; AID 1424, 2008;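 active = activation above its plate's cutoff, the mean activation of test wells on that plate plus 3 SD, cut at about 19% in these data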;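 also: 0% = DMSO alone and 100% = 87 µM carbachol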
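System: zebrafish TRPN1-YFP in HEK293 cells / Dosing: 3 µM single point / Timing: dye loading 1 h at 37 °C, then 30 min room temperature / Signal: Fluo-8 calcium fluorescence, excitation 470-495 nm, emission 515-575 nm / Read-out basis: percent activation from peak over basal fluorescence ratio, control-normalized / Control set: high carbachol 87 µM, low DMSO alone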
TRPN1 ag 2 = zebrafish TRPN1 channel agonists, counter-screen for TRPML3 agonist project, cell-based, HEK293 TRPN1-YFP, Fluo-8 calcium. shares compounds with TRPML3 agonist. activation, % at 3 µM. Fluo-8 calcium fluorescence; scaled: carbachol wells 100%, DMSO wells 0%. 10% of 310 active;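 active = mean activation over replicates above a set limit taken from the earlier TRPN1 channel primary screen, cut at about 19% in these data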;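 also: 100% = carbachol and 0% = 0.3% DMSO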
TRPML3 ag conf = human TRPML3 channel agonists, confirmation, cell-based, HEK293 TRPML3-YFP, Fluo-8 calcium, triplicate; AID 1526, 2009; shares compounds with TRPML3 agonist; activation, % at 3 µM; Fluo-8 calcium fluorescence; 100% set by carbachol, 0% by DMSO; 80% of 310 active;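 active = activation above a set limit derived from the earlier primary screen, cut at about 12% in these data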
Active calls of the source: *; . = no result shown. A selection: hits, their analogues and other compounds. The true share with any hit is near 0.58%.

SMILES	OXTR potentiator	TRPML3 agonist	OXTR ag	V1R ag counter	zfTRPN1 agonist	TRPN1 ag 2	TRPML3 ag conf
COc1cc(C)nc(N(C)S(=O)(=O)c2ccccc2Cl)n1	-1	28*	0	1	3	4	67*
O=C(O)c1csc(N/N=C/c2ccc(Br)cc2)n1	.	32*	.	.	0	0	42*
Cn1ncc([N+](=O)[O-])c1C(=O)Nc1ccc(-c2ccccc2)cc1	-13	.	-1	-1	.	.	.
Cc1ccc(NC(=O)CN2C(=O)N/C(=C/c3ccc(N4CCOCC4)cc3)C2=O)cc1	-6	2	-1	1	-1	.	.
O=S(=O)(Nc1ccccc1N1CCCCC1)c1ccc(F)cc1	2	31*	-3	-1	-3	-2	78*
CCN(CC)c1ccc2cc(-c3nnc(-c4ccccc4)o3)c(=O)oc2c1	-17	12*	42*	50*	19	248*	177*
Cc1cc(C)c(S(=O)(=O)c2c(C)cccc2C)c(OCC(C)C)n1	-7	12*	-1	0	0	0	43*
COc1cc(/C=C(/NC(C)=O)C(=O)O)cc(Cl)c1OCc1ccc(Br)cc1	-1	0	0	0	-1	.	.
Cc1ccc(N(C)S(=O)(=O)c2ccc(C)cc2)cc1	0	49*	0	0	-1	-3	25*
CSc1nc2ccccc2nc1N(C)S(=O)(=O)c1ccc(C)cc1	-6	21*	-1	0	-3	0	26*
NC(=S)N/N=C1\CCOc2ccc(F)cc21	-4	0	1	-1	1	.	.
O=C(CCl)N1CCCC1c1ccc2c(c1)OCCO2 (configuration not stated)	-16	.	0	1	.	.	.
Cc1cccc(CC2CC(=O)N(C3CCCCC3)C2=O)c1 (configuration not stated)	2	13*	-1	-1	0	-1	66*
Cc1cc2nc3c(=O)[nH]c(=O)[nH]c3nc2c([N+](=O)[O-])c1N	.	12*	.	.	15	7	5
CC(=O)OCCn1c(C)[n+](CCOC(C)=O)c2cc(Cl)c(Cl)cc21	9	0	1	2	0	.	.
O=C1C=C(NC2=CC3OC(c4ccccc4)OCC3OC2=O)CCC1 (configuration not stated)	1	30*	1	1	1	1	1
O=C(Nc1cccc(S(=O)(=O)NC2=NCCC2)c1)C1CC(=O)N(c2ccc3c(c2)OCCO3)C1 (configuration not stated)	-2	1	0	0	1	.	.
Cc1ccc(S(=O)(=O)N2CCCCCC2)cc1[N+](=O)[O-]	-6	12*	-3	-2	-1	-1	19*
COc1ccccc1N(C)S(=O)(=O)c1ccc(Cl)c(C(=O)OCc2c(C)noc2C)c1	-7	41*	0	5	1	0	39*
COc1ccc(C(C(=O)NC2CCCC2)N(Cc2ccccc2)C(=O)c2nsc(Cl)c2Cl)cc1 (configuration not stated)	-8	17*	0	2	-1	0	24*
Cc1cccc(C)c1N1C(=O)CCC(C)(C)C1=O	-4	.	5	1	.	.	.
CC(C)Oc1ccc(/C=N/NC(=O)C(CSCc2ccccc2)NC(=O)c2ccc([N+](=O)[O-])cc2)cc1 (configuration not stated)	-15	53*	-2	-1	1	6	78*
C=CCOC(=O)C1=C(C)NC(=O)NC1c1cc(Cl)cc(Cl)c1OC (configuration not stated)	-2	.	0	1	.	.	.
Cc1nn(C(C)C(=O)Nc2ccccc2Cl)c(=O)c2nn(-c3ccccc3)c(C)c12 (configuration not stated)	0	.	-1	1	.	.	.
CC(=O)c1c(C)[nH]c(C(=O)NNC(=O)c2ccc(Br)cc2)c1C	-3	.	1	0	.	.	.
SMILES	OXTR potentiator	TRPML3 agonist	OXTR ag	V1R ag counter	zfTRPN1 agonist	TRPN1 ag 2	TRPML3 ag conf
CCN(C(=O)c1cnc(OC)cc1C(F)(F)F)c1ccc(Cl)cc1Cl	-13	39*	-4	-1	1	18	47*
O=C(c1ccccc1)c1ccc(O)cc1O	-7	18*	24*	30*	18	11	8
Cc1ccccc1OCC(=O)Nc1cc(S(=O)(=O)N2CCCCC2)ccc1N1CCN(C)CC1	-5	21*	2	1	0	1	23*
COc1ccc(-c2cc(=O)oc3c(C)c(OC(C)C(=O)Nc4ccc(CN5CCOCC5)cc4)ccc23)cc1 (configuration not stated)	-4	.	3	3	.	.	.
O=C(Nc1ccc(Cl)cc1)Nc1ccc(N2CCOCC2)cc1	-14	1	2	3	3	.	.
O=[N+]([O-])/C=C\c1ccc(N2CCCC2)c(F)c1	.	13*	.	.	11	27*	23*
CN(C)c1nc(-c2ccccc2)c2cnn(Cc3ccccc3)c2n1	-6	0	0	1	3	.	.
CN(C)S(=O)(=O)c1cc([N+](=O)[O-])ccc1N1CCCCCC1	-12	16*	-1	-1	-1	1	14*
CCOc1ccc(/C=N/n2c(SC)nnc2-c2ccccc2)cc1OCC	-14	0	-1	0	2	.	.
CC12CCC(C(=O)N(CSC(=S)N/N=C\c3ccccc3Cl)C1=O)C2(C)C (configuration not stated)	-11	38*	-2	0	-1	-1	0
N#C/C(=C\c1c[nH]c2ccccc12)C(=O)NC1CCCC1	-7	.	-1	0	.	.	.
Cc1ccc(S(=O)(=O)N2CC3CCCC2C3)cc1 (configuration not stated)	2	33*	-3	0	1	0	39*
CCn1c(=O)c([N+](=O)[O-])c(N2CCN(Cc3ccc4c(c3)OCO4)CC2)c2ccccc21	-3	-2	-2	-1	-2	.	.
Cc1cccc(CCNS(=O)(=O)c2ccc3c(c2)CCN3C(=O)CCC(=O)O)c1	-4	.	0	0	.	.	.
